Assay outcomes as filed in PubChem BioAssay.
TCR-CD3 inh = inhibitors of human TCR-CD3 interaction, primary screen, biochemical, fluorescence, TAMRA-labeled TCR probe; 0.37% of 360,000 active; AID 651800, 2012; T-cell receptor (TCR); inhibition, % at 9.4 µM; in the data active means inhibition above about 19%;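 further: recombinant mutant TCR 2C K166C tagged with TAMRA read by polarization; 0% = receptor in buffer alone and 100% = receptor with positive control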
mABHD4 FP = ABHD4 inhibitors, primary screen, biochemical, fluorescence polarization, mouse; (Lyso)-N-acylphosphatidylethanolamine lipase (Mus musculus), Q8VD66; purified mABHD4, FP-Rh probe fluorescence polarization; inhibition, % at 8.92 µM; 0.54% of 370,000 active;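 active means inhibition exceeding the mean over every tested compound plus 3 SD, cut at about 30% in these data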;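 further: 0% = plate median of compound wells and 100% = S159A mutant with DMSO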
Target sequence (Q8VD66 whole entry, looked up): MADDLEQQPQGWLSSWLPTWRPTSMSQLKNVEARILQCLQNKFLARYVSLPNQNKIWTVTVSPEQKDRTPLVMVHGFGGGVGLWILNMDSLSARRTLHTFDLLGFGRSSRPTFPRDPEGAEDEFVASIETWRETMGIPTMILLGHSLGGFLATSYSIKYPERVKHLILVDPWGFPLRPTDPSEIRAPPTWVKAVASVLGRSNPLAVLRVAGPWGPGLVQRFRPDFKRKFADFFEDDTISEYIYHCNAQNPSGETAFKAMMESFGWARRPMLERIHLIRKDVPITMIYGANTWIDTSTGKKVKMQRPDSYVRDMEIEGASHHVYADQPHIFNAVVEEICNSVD
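assay system = mABHD4 protein | compound dosing = single nominal dose of 8.92 µM, 0.89% DMSO final | read-out basis = percent inhibition of probe binding, normalized to plate controls | schedule = Enzyme–compound pre-incubation 45 min, then probe 60 min, both 25 °C | detection = fluorescence polarization, excitation 525 nm, emission 598 nm, BODIPY TMR filters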
SIAE primary = human SIAE inhibitors, primary screen, biochemical, fluorescence polarization, FP-Rh probe, 1536-well HTS. Sialate O-acetylesterase (Homo sapiens), Q9HAT2. SIAE FP-Rh probe binding. inhibition, % at 9.66 µM. 0.69% of 370,000 active. AID 1053197, 2014;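 active means inhibition above a cutoff: mean of compounds within the control limits plus 3 SD of those, cut at about 17% in these data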;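 further: 0% = plate median of compound wells and 100% = probe without SIAE protein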
HTRA1 inhibitor = HTRA1 serine protease inhibitors, primary screen, biochemical, fluorescence polarization, HTS; Q92743; inhibition, % at 5.96 µM; 0.5% of 340,000 active; recombinant HTRA1, FP-rhodamine activity-based probe; in the data active means inhibition above about 36%;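 further: 0% = enzyme with DMSO and 100% = wells lacking enzyme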
TDP2 absorb = human TDP2 enzyme inhibitors, primary screen, biochemical, epi absorbance, recombinant enzyme; Tyrosyl-DNA phosphodiesterase 2 (Homo sapiens), O95551; T5PNP hydrolysis, p-nitrophenol absorbance 415 nm; inhibition, % at 12.8 µM; 0.34% of 370,000 active;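 active means inhibition above the mean of all tested compounds plus 3 SD, set per campaign, cut at about 25% in these data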;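 further: 0% = DMSO with enzyme and 100% = buffer with substrate but no TDP2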
Target sequence (O95551 whole entry, looked up): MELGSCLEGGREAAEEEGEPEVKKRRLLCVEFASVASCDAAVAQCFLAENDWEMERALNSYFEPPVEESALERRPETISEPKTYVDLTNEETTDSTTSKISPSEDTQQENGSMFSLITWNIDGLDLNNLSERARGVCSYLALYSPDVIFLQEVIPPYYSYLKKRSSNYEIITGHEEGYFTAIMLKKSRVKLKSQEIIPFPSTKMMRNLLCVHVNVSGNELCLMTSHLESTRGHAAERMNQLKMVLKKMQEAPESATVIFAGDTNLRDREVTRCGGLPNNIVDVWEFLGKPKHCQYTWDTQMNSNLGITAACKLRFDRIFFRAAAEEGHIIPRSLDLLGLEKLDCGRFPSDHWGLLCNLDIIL
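Test system: Human TDP2 enzyme | Reagent: 5 mM T5PNP | Compound dosing: 12.8 µM single point, 1% DMSO | Incubation: Enzyme reaction with compound for 2 h at 37 °C | Technique: p-Nitrophenol epi absorbance | Read-out: % inhibition relative to enzyme-containing and enzyme-free wells | Benchmarks: High control without enzyme, low control DMSO plus TDP2 | Replicates: Singlicate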
PAD4 inh = human PAD4 inhibitors, primary screen, biochemical, fluorescence polarization, 1536-well format; Protein-arginine deiminase type-4 (Homo sapiens), Q9UM07; recombinant PAD4, RCA probe fluorescence polarization; inhibition, % at 6.36 µM; 0.41% of 330,000 active; AID 485272, 2010;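 active means percent inhibition above a cutoff equal to the mean of all tested compounds plus 3 SD, cut at about 15% in these data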;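 further: 0% = PAD4 with RCA probe and DMSO and 100% = probe without PAD4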
ABHD4 confirm = ABHD4 inhibitors, retest, confirmation, biochemical, fluorescence polarization, mouse. purified mABHD4, FP-Rh probe fluorescence polarization. 55% of 1,800 active. inhibition, % at 8.92 µM. shares compounds with mABHD4 FP. AID 720658, 2013;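 active means mean inhibition across replicates above the hit cutoff set in the primary screen, cut at about 30% in these data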;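 further: 0% = wild-type ABHD4 with DMSO and 100% = catalytically dead S159A mutant with DMSO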
The depositor's hits bear a star; ! = not active in a repeat. This is a sample that favours compounds with a hit; in the whole collection about 2% have one here.

Results for Cc1cc(C(=O)O)cc(S(=O)(=O)Nc2ccccc2C(=O)NC(C)c2ccccc2)c1C (centres undefined) ?
TCR-CD3 inh: 10; mABHD4 FP: 34*; SIAE primary: -2; HTRA1 inhibitor: -5; TDP2 absorb: 5; PAD4 inh: 1; ABHD4 confirm: 24

Results for Cc1cc(C)n2nc(Sc3ncccc3[N+](=O)[O-])nc2n1 ?
TCR-CD3 inh: -2; mABHD4 FP: 6; SIAE primary: -8; TDP2 absorb: 3; PAD4 inh: 2

How did COc1ccc(CN2CCC(N3CC(C)OC(C)C3)CC2)c(OC)c1OC (centres undefined) do in these assays?
TCR-CD3 inh: -7; mABHD4 FP: 32*; SIAE primary: 3; HTRA1 inhibitor: 12; TDP2 absorb: 18; PAD4 inh: -7; ABHD4 confirm: 11

Results for CNC[C@@H](Cc1ccccc1)NC[C@@H](CC1CCCCC1)NCCCc1ccccc1 ?
TCR-CD3 inh: 8; mABHD4 FP: 38*; SIAE primary: 5; HTRA1 inhibitor: 4; TDP2 absorb: -13; PAD4 inh: 3; ABHD4 confirm: 46*

How did COC(=O)[C@@H](Cc1c[nH]c2ccccc12)NCc1ccc(B(O)O)cc1 do in these assays?
TCR-CD3 inh: 7; mABHD4 FP: 72*; SIAE primary: 6; HTRA1 inhibitor: 9; TDP2 absorb: 12; ABHD4 confirm: 64*

How did CCC1C(=O)N=C(SCC(=O)Nc2cccc3ccccc23)NC1=O (centres undefined) do in these assays?
TCR-CD3 inh: 4; mABHD4 FP: 2; SIAE primary: 0; HTRA1 inhibitor: 1; TDP2 absorb: 3; PAD4 inh: 11

How did Oc1ccc(N2CCN(Cc3c(-c4ccccc4)nc4ccccn34)CC2)cc1 do in these assays?
TCR-CD3 inh: 3; mABHD4 FP: 31*; SIAE primary: 6; HTRA1 inhibitor: 17; TDP2 absorb: 1; PAD4 inh: -2; ABHD4 confirm: -3

How did O=C(CNS(=O)(=O)c1ccccc1)N1CCN(c2ccccn2)CC1 do in these assays?
mABHD4 FP: 0; SIAE primary: 0; TDP2 absorb: -10

How did Cc1csc(NC(=O)c2cccc(Cn3nc(C)c(Br)c3C)c2)n1 do in these assays?
TCR-CD3 inh: -7; mABHD4 FP: 50*; SIAE primary: 2; HTRA1 inhibitor: -44; TDP2 absorb: -13; PAD4 inh: -1; ABHD4 confirm: -6

What do the screens show for `COc1cccc(C=NN(C)c2c([N+](=O)[O-])cc(C(F)(F)F)cc2[N+](=O)[O-])c1O`?
TCR-CD3 inh: 2; mABHD4 FP: 45*; SIAE primary: 9; TDP2 absorb: -5; ABHD4 confirm: 49*

What do the screens show for `Cc1ccc(Nc2cc(C)c3c(O)cccc3n2)cc1C`?
TCR-CD3 inh: -6; mABHD4 FP: 44*; SIAE primary: 18*; HTRA1 inhibitor: 14; TDP2 absorb: -11; PAD4 inh: -5; ABHD4 confirm: 51*

Results for C=CCSC1=N/C(=C\C=C\c2ccco2)C(=O)S1 ?
TCR-CD3 inh: 16; mABHD4 FP: 64*; SIAE primary: 13; HTRA1 inhibitor: 24; TDP2 absorb: 7; PAD4 inh: -1; ABHD4 confirm: 7

What do the screens show for `N#Cc1ccccc1S(=O)(=O)N1CCN(CC(O)CN2CCOCC2)CC1` (centres undefined)?
TCR-CD3 inh: -3; mABHD4 FP: 38*; SIAE primary: 6; HTRA1 inhibitor: 1; TDP2 absorb: 11; PAD4 inh: -1; ABHD4 confirm: 12

What do the screens show for `COc1cc(C2c3sc(=O)[nH]c3SC3C(=O)N(c4ccc(Br)cc4)C(=O)C32)ccc1O` (centres undefined)?
TCR-CD3 inh: 5; mABHD4 FP: 34*; SIAE primary: -2; HTRA1 inhibitor: 0; TDP2 absorb: 1; PAD4 inh: -1; ABHD4 confirm: 15

Results for CC1CCCCN1C(=O)COC(=O)CNC(=O)c1ccc(Cl)cc1Cl (centres undefined) ?
TCR-CD3 inh: 6; mABHD4 FP: 4; SIAE primary: 6; HTRA1 inhibitor: 6; TDP2 absorb: 7; PAD4 inh: -2

What do the screens show for `C=CCn1c(SCC(C)=O)nc2sc3c(c2c1=O)CCC3`?
TCR-CD3 inh: 2; mABHD4 FP: -9; SIAE primary: 3; HTRA1 inhibitor: 2; TDP2 absorb: 6; PAD4 inh: -3

Results for COc1ccc(-c2nc(-c3ccccn3)ncc2S(C)(=O)=O)cc1 ?
TCR-CD3 inh: -2; mABHD4 FP: -2; SIAE primary: -2; HTRA1 inhibitor: -6; TDP2 absorb: 12; PAD4 inh: -1

What do the screens show for `CN1C2=NC(c3ccccc3)CC(=O)N2/C(=C\c2ccccc2)C1c1ccccc1C(F)(F)F` (centres undefined)?
mABHD4 FP: -16; SIAE primary: -4; TDP2 absorb: -2

Results for CCCCCC(=O)Nc1cc(S(=O)(=O)O)cc2cc(S(=O)(=O)O)cc(O)c12 ?
TCR-CD3 inh: 16; mABHD4 FP: 49*; SIAE primary: 11; HTRA1 inhibitor: 23; TDP2 absorb: -2; ABHD4 confirm: 64*

What do the screens show for `CCC(C(=O)NCC1CCCO1)N(Cc1ccccc1)C(=O)CNS(=O)(=O)c1ccccc1` (centres undefined)?
TCR-CD3 inh: 0; mABHD4 FP: 7; SIAE primary: 0; HTRA1 inhibitor: -6; TDP2 absorb: 1; PAD4 inh: 0

Results for OC(CNCc1ccccc1)COCc1ccc(Cl)cc1 (centres undefined) ?
TCR-CD3 inh: 5; mABHD4 FP: 2; SIAE primary: 4; HTRA1 inhibitor: 6; TDP2 absorb: 11; PAD4 inh: -4

How did COc1cc(/C=N/NC(=O)C(Cc2c[nH]c3ccccc23)NC(=O)OCc2ccccc2)cc([N+](=O)[O-])c1O (centres undefined) do in these assays?
TCR-CD3 inh: 0; mABHD4 FP: 45*; SIAE primary: 64*; HTRA1 inhibitor: 30; TDP2 absorb: -11; PAD4 inh: 3; ABHD4 confirm: 92*

What do the screens show for `COCc1ccc(C(=O)N2CCCC(N(C)CCc3ccccc3)C2)s1` (centres undefined)?
TCR-CD3 inh: 0; mABHD4 FP: 0; SIAE primary: 0; HTRA1 inhibitor: 0; TDP2 absorb: 1

Results for COC(=O)[C@]12C[C@H](CC(=O)NCc3cccc(C(F)(F)F)c3)C(=O)N(CCC3=CCCCC3)C1=C[C@H](C1CCCC1)O[C@@H]2C ?
mABHD4 FP: 0; SIAE primary: -4; TDP2 absorb: -8

What do the screens show for `COc1cc(/C=C2\SC(N)=NC2=O)ccc1OCC(=O)Nc1ccc(C)cc1`?
TCR-CD3 inh: 7; mABHD4 FP: -30; SIAE primary: -22; HTRA1 inhibitor: -24; TDP2 absorb: 3; PAD4 inh: -4
